In brackets after ≈: the same amount, converted by molar mass. Several values for one entry are separate records, joined by “and”; a condition that tells them apart may be missing. Identical values can stand only once. Like-named read-outs stand apart in the source and are kept apart here.
Legend:
[1] = system: persistent AF canine model; assay: Proarrhythmic risk; assay type: in vivo, beagle dogs; conditions: 3 mg/kg i.v.; for peak increment of STVQT: at 3 h (dronedarone), 9 h (poyendarone), 1 h (amiodarone), n = 4
[2] = system: persistent AF canine model; assay: Anti-atrial fibrillatory effect in persistent AF canine model; assay type: in vivo, beagle dogs
[3] = system: canine model of paroxysmal AF; conditions: basic pacing cycle length of 200 ms; cited from earlier work
CYP3A4 [4] = target: T1, CYP3A4 (Homo sapiens, UniProt P08684); assay: Metabolic stability, substrate depletion, rCYP3A4; assay type: in vitro ADME
T1 sequence (P08684 whole entry): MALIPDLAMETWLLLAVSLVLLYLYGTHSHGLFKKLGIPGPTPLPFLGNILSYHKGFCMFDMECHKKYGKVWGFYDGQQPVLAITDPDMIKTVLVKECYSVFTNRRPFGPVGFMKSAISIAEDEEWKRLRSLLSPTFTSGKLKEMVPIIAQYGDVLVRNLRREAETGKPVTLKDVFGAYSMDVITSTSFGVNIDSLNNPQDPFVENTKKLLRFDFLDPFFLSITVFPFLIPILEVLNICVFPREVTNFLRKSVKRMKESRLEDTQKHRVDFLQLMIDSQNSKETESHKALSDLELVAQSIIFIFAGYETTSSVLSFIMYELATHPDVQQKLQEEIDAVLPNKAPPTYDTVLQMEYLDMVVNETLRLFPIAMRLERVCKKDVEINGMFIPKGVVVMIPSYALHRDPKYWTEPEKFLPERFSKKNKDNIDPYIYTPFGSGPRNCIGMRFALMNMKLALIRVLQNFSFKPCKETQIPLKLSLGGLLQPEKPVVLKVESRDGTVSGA
In short: (§1)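 Substrate depletion. Test compound at 1 μmol/L incubated with NADPH generating system (NADP+, glucose 6-phosphate, glucose-6-phosphate dehydrogenase) and one enzyme source: human liver microsomes 0.5 mg/mL, rCYP3A4 10 pmol/mL or rCYP3A5 10 pmol/mL. Aliquots at set times quenched in ice-cold ACN with internal standard; parent measured by LC–MS/MS. Percent remaining versus time fitted to one-phase decay for CLint.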

hiPSC-CMs = assay: BTB variability in hiPSC-CMs; assay type: cell-based, human; conditions: hiPSC-CM, 1 μmol/L
In short: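 Cardiomyocytes from hiPSC made by viral-free reprogramming of human foreskin fibroblasts. Exposed to test compound (0–10 μmol/L); MEA field potentials recorded 5 min at baseline and 5 min after dosing. Successive RR intervals plotted as Poincaré plots, giving SD1 (STVRR) and SD2 (LTVRR). One experiment in triplicate, mean ± SEM; groups compared with control by one-way ANOVA and Dunnett's test.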

[5] = Effective permeability by PAMPA; assay type: physicochemical; conditions: pH 7.4
CYP2J2 [6] = target: T2, CYP2J2 (Homo sapiens, UniProt P51589); assay: in vitro; assay type: in vitro ADME
T2 sequence (P51589 1-502): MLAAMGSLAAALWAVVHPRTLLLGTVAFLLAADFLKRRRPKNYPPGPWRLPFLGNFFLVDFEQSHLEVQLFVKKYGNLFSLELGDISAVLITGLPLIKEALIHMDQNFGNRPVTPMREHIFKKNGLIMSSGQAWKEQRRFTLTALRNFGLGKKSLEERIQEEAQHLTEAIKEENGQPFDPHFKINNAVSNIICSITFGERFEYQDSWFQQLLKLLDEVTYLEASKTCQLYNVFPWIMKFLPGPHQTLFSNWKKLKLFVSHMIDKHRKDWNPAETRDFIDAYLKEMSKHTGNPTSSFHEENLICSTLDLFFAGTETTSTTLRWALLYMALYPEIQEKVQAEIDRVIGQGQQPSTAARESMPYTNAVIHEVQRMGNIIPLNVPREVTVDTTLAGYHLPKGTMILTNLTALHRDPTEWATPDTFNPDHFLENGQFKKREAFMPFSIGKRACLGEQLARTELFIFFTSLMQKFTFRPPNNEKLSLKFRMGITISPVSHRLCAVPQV

[7] = Metabolic stability, substrate depletion, HLM; assay type: in vitro ADME; conditions: human, human liver microsomes
In short: as §1

CYP2J2 [8] = target: T2, CYP2J2; assay type: biochemical; conditions: co-incubation 2 h with NADPH
[9] = Aqueous kinetic solubility; assay type: physicochemical; conditions: universal aqueous buffer, pH 7.4
In short: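 Kinetic solubility: test compound from 10 mmol/L DMSO stock diluted into universal aqueous buffer, pH 7.4 (1% DMSO, v/v), then sonicated. Run in 3 filter-plate wells, agitated 24 h at 250 rpm at room temperature and filtered. Filtrate brought to 80:20 buffer/ACN. Solubility estimated from UV absorbance at 300 nm.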

CYP3A5 [10] = target: T3, CYP3A5 (Homo sapiens, UniProt P20815); assay: Mechanism-based inactivation of CYP3A5, rivaroxaban as probe substrate; assay type: biochemical
T3 sequence (P20815 whole entry): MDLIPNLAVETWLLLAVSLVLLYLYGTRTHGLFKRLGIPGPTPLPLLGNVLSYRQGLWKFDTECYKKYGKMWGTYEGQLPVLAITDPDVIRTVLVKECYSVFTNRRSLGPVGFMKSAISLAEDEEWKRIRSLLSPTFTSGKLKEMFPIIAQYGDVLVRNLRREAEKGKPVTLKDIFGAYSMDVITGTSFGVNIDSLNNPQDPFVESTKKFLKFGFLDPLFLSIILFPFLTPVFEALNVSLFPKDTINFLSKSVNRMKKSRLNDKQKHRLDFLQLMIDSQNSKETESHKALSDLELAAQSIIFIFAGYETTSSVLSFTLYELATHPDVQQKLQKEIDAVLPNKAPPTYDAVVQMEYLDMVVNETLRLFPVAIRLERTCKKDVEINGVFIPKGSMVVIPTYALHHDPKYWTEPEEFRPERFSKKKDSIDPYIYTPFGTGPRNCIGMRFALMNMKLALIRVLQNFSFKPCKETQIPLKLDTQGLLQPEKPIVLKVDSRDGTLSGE
In short: (§2)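 Two-step inactivation assay. Recombinant CYP3A4 or CYP3A5 (20 pmol/mL) pre-incubated at 37 °C with test compound (0–20 μmol/L) and NADPH system in potassium phosphate buffer. At set times, aliquots diluted 20-fold into rivaroxaban plus NADPH regenerating system and incubated 2 h. ACN quench; rivaroxaban morpholinone product measured by LC–MS/MS. kobs from log % activity versus time; kinact and KI from kobs versus concentration; n = 3, mean ± SEM.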

hKV11.1 (hERG) channel = hKV11.1 (hERG) channel (Homo sapiens, UniProt Q12809); assay: Whole-cell patch clamp, KV11.1 tail current in transfected HEK293FT cells; assay type: cell-based
hKV11.1 (hERG) channel, sequence (Q12809 whole entry): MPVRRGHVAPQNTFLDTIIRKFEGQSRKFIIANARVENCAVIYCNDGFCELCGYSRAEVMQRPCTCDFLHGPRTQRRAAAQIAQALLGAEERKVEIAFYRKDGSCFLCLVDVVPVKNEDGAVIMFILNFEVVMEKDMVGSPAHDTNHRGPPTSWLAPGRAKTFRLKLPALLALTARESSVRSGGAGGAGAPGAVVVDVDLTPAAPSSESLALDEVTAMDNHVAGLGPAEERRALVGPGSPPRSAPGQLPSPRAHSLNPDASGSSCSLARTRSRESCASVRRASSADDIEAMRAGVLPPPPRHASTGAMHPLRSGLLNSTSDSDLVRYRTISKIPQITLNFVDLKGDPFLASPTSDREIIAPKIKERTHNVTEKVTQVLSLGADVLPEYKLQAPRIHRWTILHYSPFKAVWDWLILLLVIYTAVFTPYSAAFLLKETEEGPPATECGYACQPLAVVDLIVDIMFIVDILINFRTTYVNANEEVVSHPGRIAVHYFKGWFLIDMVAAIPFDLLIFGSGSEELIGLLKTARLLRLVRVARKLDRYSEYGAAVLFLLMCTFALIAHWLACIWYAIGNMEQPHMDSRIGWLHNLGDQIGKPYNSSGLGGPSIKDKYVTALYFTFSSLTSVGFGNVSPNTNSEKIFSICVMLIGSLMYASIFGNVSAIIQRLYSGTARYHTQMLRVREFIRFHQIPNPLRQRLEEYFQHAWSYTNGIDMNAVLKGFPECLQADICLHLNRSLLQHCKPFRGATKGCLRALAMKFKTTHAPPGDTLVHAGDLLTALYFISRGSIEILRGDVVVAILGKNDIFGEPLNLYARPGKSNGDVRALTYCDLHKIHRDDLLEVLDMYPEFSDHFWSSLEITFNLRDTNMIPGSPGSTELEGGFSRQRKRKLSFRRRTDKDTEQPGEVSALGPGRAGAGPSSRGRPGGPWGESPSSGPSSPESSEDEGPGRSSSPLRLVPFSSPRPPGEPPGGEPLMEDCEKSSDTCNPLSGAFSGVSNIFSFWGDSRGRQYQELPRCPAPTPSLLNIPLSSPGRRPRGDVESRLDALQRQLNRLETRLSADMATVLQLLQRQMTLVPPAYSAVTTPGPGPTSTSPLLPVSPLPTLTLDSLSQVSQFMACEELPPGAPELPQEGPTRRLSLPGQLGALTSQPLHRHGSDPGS
In short: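 HEK293FT cells grown in DMEM with 10% FBS at 37 °C, 5% CO2. Co-transfected with human KV11.1 and KCNE1 plasmids, then plated on poly-D-lysine coverslips. Test compound applied at 10 nmol/L–1 μmol/L under whole-cell voltage clamp: 1 kHz filter, >70% series-resistance compensation, P/4 leak subtraction. Pulses of 2.5 s from −80 to 20 mV; tail current recorded at −60 mV. IC50 from variable-slope log(inhibitor)–response fit.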

CYP2J2 [11] = target: T2, CYP2J2; assay: in vitro; assay type: biochemical
[12] = target: human CaV1.2 α1C cardiac isoform (Homo sapiens, UniProt Q13936); assay: Whole-cell patch clamp, CaV1.2 peak current in transfected HEK293FT cells; assay type: cell-based
CYP3A5 [13] = target: T3, CYP3A5; assay: Metabolic stability, substrate depletion, rCYP3A5; assay type: in vitro ADME
In short: as §1

human NaV1.5 channel = human NaV1.5 channel (Homo sapiens, UniProt Q14524); assay: Whole-cell patch clamp, NaV1.5 peak current in transfected HEK293FT cells; assay type: cell-based
human NaV1.5 channel, sequence (Q14524 whole entry): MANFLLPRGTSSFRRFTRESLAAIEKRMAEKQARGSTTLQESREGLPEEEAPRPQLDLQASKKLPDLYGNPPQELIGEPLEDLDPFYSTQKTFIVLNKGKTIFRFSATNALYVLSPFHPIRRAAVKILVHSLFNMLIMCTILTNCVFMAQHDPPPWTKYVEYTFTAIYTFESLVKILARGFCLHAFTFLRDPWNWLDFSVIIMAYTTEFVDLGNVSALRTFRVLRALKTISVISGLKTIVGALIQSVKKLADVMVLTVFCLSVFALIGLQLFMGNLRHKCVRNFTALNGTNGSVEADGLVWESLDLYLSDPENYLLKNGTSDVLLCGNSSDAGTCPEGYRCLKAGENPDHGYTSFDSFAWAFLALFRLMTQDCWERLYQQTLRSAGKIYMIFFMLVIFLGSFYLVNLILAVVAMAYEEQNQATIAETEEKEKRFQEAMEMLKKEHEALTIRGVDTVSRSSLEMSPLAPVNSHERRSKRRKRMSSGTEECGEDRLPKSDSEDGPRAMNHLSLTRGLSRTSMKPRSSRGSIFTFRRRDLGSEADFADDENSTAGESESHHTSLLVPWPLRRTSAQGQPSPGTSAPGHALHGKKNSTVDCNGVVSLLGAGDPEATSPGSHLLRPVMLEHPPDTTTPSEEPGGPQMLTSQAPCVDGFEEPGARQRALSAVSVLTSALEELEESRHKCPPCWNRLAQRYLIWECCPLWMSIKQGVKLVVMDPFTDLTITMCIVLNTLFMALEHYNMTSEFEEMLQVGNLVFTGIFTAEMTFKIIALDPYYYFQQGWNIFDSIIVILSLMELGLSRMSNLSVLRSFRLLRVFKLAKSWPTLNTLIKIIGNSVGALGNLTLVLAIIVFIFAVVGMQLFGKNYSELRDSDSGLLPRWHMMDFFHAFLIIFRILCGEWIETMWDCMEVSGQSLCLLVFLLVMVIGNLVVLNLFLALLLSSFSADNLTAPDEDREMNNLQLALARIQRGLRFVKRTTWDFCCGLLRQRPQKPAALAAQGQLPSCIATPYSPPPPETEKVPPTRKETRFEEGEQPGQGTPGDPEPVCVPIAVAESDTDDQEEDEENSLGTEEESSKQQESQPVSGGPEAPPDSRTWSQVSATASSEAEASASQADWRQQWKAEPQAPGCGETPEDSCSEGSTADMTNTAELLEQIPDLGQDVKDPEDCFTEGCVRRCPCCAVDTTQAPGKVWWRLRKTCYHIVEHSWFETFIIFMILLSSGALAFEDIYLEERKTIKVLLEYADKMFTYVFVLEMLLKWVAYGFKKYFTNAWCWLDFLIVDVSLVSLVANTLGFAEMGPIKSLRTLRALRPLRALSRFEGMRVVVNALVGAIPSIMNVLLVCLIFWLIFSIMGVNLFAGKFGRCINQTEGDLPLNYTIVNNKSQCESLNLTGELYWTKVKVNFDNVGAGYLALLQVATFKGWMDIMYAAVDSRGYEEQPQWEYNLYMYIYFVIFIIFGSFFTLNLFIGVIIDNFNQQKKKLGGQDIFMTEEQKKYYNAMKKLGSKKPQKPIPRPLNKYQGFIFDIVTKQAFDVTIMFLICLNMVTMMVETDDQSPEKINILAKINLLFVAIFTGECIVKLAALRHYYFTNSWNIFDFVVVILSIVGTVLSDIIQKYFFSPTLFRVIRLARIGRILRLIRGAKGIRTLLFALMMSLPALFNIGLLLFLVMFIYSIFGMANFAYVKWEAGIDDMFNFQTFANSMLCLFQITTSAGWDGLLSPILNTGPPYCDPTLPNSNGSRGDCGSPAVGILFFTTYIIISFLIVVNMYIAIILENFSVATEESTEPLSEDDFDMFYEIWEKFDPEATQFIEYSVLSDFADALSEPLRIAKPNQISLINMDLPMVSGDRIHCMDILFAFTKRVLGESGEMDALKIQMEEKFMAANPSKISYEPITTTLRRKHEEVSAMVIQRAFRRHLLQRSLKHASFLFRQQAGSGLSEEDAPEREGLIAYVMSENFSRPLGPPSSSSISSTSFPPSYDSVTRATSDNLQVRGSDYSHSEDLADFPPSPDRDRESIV
In short: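 HEK293FT cells grown in DMEM with 10% FBS at 37 °C, 5% CO2. Co-transfected with human NaV1.5 and β1-subunit plasmids; replated on coated coverslips 24 h before recording. Peak INa measured by whole-cell voltage clamp with test compound at 1–10 μmol/L: 5–6 kHz filter, >70% series-resistance compensation, P/4 leak subtraction. IC50 from variable-slope log(inhibitor)–response fit.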

CYP2J2 [14] = target: T2, CYP2J2; assay type: biochemical; conditions: CYP2J2-mediated astemizole O-desmethylation
CYP3A4 [15] = target: T1, CYP3A4; assay: Mechanism-based inactivation of CYP3A4, rivaroxaban as probe substrate; assay type: biochemical
In short: as §2

H9c2 cells = assay: Concurrent cytotoxicity and ATP depletion; assay type: cell-based, rat; conditions: 6 h
[16] = hydrochloride 3 mg/kg i.v., conscious dogs

## CCCCc1oc2ccccc2c1C(=O)c1cc(I)c(OCCN(CC)CC)c(I)c1 [Amiodarone]
[1]
  peak increment of STVQT: 1.05 ± 0.41 ms
[2]; hydrochloride 3 mg/kg i.v., animal #1
  spontaneous AF recurrence, time after the termination of AF: 5.2 h
[2]; [16]
  time of AF termination after the start of administration (individual animals): 7.7 h and 5.9 h
[3]
  atrial effective refractory period prolongation: -3 ms
  inter-atrial conduction time prolongation: +1 ms

## CCCCc1oc2ccc(NS(C)(=O)=O)cc2c1C(=O)c1ccc(OCCCN(CCCC)CCCC)cc1 [Dronedarone]
CYP3A4 [4]; human, recombinant CYP3A4 (rCYP3A4)
  half-life at 1 μmol/L: 8.05 min
CYP3A4 [4]; rCYP3A4
  Intrinsic clearance, CLint: 0.86 µL/min/pmol
hiPSC-CMs
  long-term variability (LTVRR), fold compared to poyendarone: 3 fold
  short-term variability (STVRR), fold compared to poyendarone: 4 fold
[5]
  Papp at 16 h: 3.46 ×10⁻⁶ cm/s
CYP2J2 [6]; human, recombinant enzyme
  half-life at 1 μmol/L: 3.95 min
CYP2J2 [6]; rCYP2J2
  Intrinsic clearance, CLint: 0.88 µL/min/pmol
[7]
  half-life at 1 μmol/L: 10.4 min
  microsomal CLint at 1 μmol/L: 13.3 µL/min/mg
CYP2J2 [8]
  inhibition of CYP2J2-mediated AA metabolism to EETs (in words): inhibits CYP2J2-mediated AA metabolism in a concentration-dependent manner
[1]
  period after administration with increased STVQT: 0.5 to 12 h
  peak increment of STVQT: 3.06 ± 0.80 ms
[1]; throughout observation period
  STVQT relative to the critical border for early afterdepolarization: intermittently elevated STVQT
[9]
  solubility at 24 h: 3.22 ± 0.34 µg/mL (≈ 5.78 µM)
[2]; hydrochloride 3 mg/kg i.v. over 30 s, conscious dogs, 21 h observation
  animals in which persistent AF was terminated: 2 out of 4
[2]; [16]
  time of AF termination after the start of administration (individual animals): 5.2 h and 10.6 h
CYP3A5 [10]; CYP3A5, rivaroxaban substrate
  kinact/KI: 0.000121 M⁻¹ s⁻¹
CYP3A5 [10]; CYP3A5, rivaroxaban substrate, mean ± SEM
  KI: 4.44 ± 1.76 µM
CYP3A5 [10]; human, recombinant CYP3A5 (rCYP3A5), probe rivaroxaban
  kinact: 0.000538 s⁻¹
hKV11.1 (hERG) channel
  IC50: 0.16 µM
CYP2J2 [11]; CYP2J2, rivaroxaban substrate
  kinact/KI: 7.85e-05 M⁻¹ s⁻¹
CYP2J2 [11]; CYP2J2, rivaroxaban substrate, mean ± SEM
  KI: 8.47 ± 3.96 µM
CYP2J2 [11]; human
  kinact: 0.000667 s⁻¹
CYP2J2 [11]; rivaroxaban as probe substrate
  MBI of CYP2J2-mediated rivaroxaban hydroxylation (in words): potently inactivated
[12]
  IC50: 1.96 µM
CYP3A5 [13]; human, recombinant CYP3A5 (rCYP3A5)
  half-life at 1 μmol/L: 12.2 min
CYP3A5 [13]; rCYP3A5
  Intrinsic clearance, CLint: 0.57 µL/min/pmol
Human NaV1.5 channel
  IC50: 3.41 µM
CYP2J2 [14]
  kinact/KI: 8300 M⁻¹ s⁻¹
[3]
  atrial effective refractory period prolongation: +4 ms
  inter-atrial conduction time prolongation: +13 ms
CYP3A4 [15]
  kinact/KI: 8.42e-05 M⁻¹ s⁻¹
CYP3A4 [15]; as printed in text
  kinact/KI: 83.3 M⁻¹ s⁻¹
CYP3A4 [15]; mean ± SEM
  KI: 5.3 ± 2.95 µM
H9c2 cells
  fold higher cytotoxicity than poyendarone: 22 fold
  fold more potent decrease of intracellular ATP than poyendarone: 13 fold
